# Measured values taken from ChEMBL document CHEMBL4619802, “Discovery and Characterization of Pure RhlR Antagonists against Pseudomonas aeruginosa Infections” (J Med Chem, 2020).
# Activity calls are given as the source filed them. No cut-off for these calls is given here.
# How the values were obtained:
# [1] = target: T1, HTH-type quorum-sensing regulator RhlR (Pseudomonas aeruginosa (strain ATCC 15692 / PAO1 / 1C / PRS 101 / LMG12228)) (UniProt P54292); experiment: Antagonist activity at RhlR in Pseudomonas aeruginosa assessed as rhamnolipid production at 100 uM incubated for 24 hrs by Orcinol staining based assay relative to control; parameters: scale not given: the % may be the effect or the level left
# T1 sequence (whole entry): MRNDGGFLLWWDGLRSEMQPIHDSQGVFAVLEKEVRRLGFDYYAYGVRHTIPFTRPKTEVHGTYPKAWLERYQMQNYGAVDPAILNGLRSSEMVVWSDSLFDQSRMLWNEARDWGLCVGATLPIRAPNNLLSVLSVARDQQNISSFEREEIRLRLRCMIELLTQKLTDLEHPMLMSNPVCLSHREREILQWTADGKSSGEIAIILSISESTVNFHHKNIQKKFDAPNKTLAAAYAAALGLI
# [2] = target: T1, HTH-type quorum-sensing regulator RhlR (Pseudomonas aeruginosa (strain ATCC 15692 / PAO1 / 1C / PRS 101 / LMG12228)); experiment: Antagonist activity at RhlR in Pseudomonas aeruginosa assessed as rhamnolipid production at 10 uM incubated for 24 hrs by Orcinol staining based assay relative to control; parameters: scale not given: the % may be the effect or the level left
# Pseudomonas aeruginosa [3] = experiment: Antibacterial activity against Pseudomonas aeruginosa assessed as bacterial growth at 100 uM incubated for 24 hrs relative to control; format: functional
# Procedure, shortened: (§1)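 P. aeruginosa overnight culture (OD595 1.0) diluted 1:20 in AB medium (pH 7.5, 1% glucose, casamino acids, arginine) with compound, in borosilicate bottles, 37 °C for 24 h without shaking. Growth taken as OD595 of the suspended culture. Attached cells washed twice with PBS, stained with 0.1% crystal violet for 10 min, dye eluted in ethanol and read at 545 nm.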
# Pseudomonas aeruginosa [4] = experiment: Antibacterial activity against Pseudomonas aeruginosa assessed as bacterial growth at 10 uM incubated for 24 hrs relative to control; format: functional; procedure, shortened: as §1
# [5] = target: T1, HTH-type quorum-sensing regulator RhlR (Pseudomonas aeruginosa (strain ATCC 15692 / PAO1 / 1C / PRS 101 / LMG12228)); experiment: Modulation of RhlR in Pseudomonas aeruginosa assessed as biofilm formation at 100 uM incubated for 24 hrs under static condition by crystal violet staining based assay relative to control
# [6] = target: T1, HTH-type quorum-sensing regulator RhlR (Pseudomonas aeruginosa (strain ATCC 15692 / PAO1 / 1C / PRS 101 / LMG12228)); experiment: Agonist activity at Pseudomonas aeruginosa RhlR expressed in Escherichia coli DH5alpha assessed as relative protein activity at 1000 uM incubated for 1.5 hrs by luminescence reporter gene assay relative to control
# [7] = target: T1, HTH-type quorum-sensing regulator RhlR (Pseudomonas aeruginosa (strain ATCC 15692 / PAO1 / 1C / PRS 101 / LMG12228)); experiment: Modulation of RhlR in Pseudomonas aeruginosa assessed as biofilm formation at 10 uM incubated for 24 hrs under static condition by crystal violet staining based assay relative to control
# [8] = target: T1, HTH-type quorum-sensing regulator RhlR (Pseudomonas aeruginosa (strain ATCC 15692 / PAO1 / 1C / PRS 101 / LMG12228)); experiment: Antagonist activity at Pseudomonas aeruginosa RhlR expressed in Escherichia coli DH5alpha assessed as relative protein activity at 10 uM incubated for 1.5 hrs in presence of N-butyryl-L-homoserine lactone by luminescence reporter gene assay relative to control; parameters: scale not given: the % may be the effect or the level left
# Procedure, shortened: (§2)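 E. coli DH5α sdiA mutant carrying RhlR and rhlA::lacZ plasmids, at OD595 0.3 in LB. Compound given with BHL (10 µM per footnote) and 0.4% arabinose, 37 °C for 1.5 h.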
# [9] = target: T1, HTH-type quorum-sensing regulator RhlR (Pseudomonas aeruginosa (strain ATCC 15692 / PAO1 / 1C / PRS 101 / LMG12228)); experiment: Agonist activity at Pseudomonas aeruginosa RhlR expressed in Escherichia coli DH5alpha assessed as relative protein activity at 100 uM incubated for 1.5 hrs by luminescence reporter gene assay relative to control
# [10] = target: T1, HTH-type quorum-sensing regulator RhlR (Pseudomonas aeruginosa (strain ATCC 15692 / PAO1 / 1C / PRS 101 / LMG12228)); experiment: Antagonist activity at Pseudomonas aeruginosa RhlR expressed in Escherichia coli DH5alpha assessed as relative protein activity at 100 uM incubated for 1.5 hrs in presence of N-butyryl-L-homoserine lactone by luminescence reporter gene assay relative to control; parameters: scale not given: the % may be the effect or the level left; procedure, shortened: as §2
# [11] = target: T2, Transcriptional activator protein LasR (Pseudomonas aeruginosa (strain ATCC 15692 / PAO1 / 1C / PRS 101 / LMG12228)) (UniProt P25084); experiment: Agonist activity at Pseudomonas aeruginosa LasR expressed in Escherichia coli DH5alpha at 0.1 to 10 uM incubated for 1.5 hrs by luminescence reporter gene assay
# T2 sequence (whole entry): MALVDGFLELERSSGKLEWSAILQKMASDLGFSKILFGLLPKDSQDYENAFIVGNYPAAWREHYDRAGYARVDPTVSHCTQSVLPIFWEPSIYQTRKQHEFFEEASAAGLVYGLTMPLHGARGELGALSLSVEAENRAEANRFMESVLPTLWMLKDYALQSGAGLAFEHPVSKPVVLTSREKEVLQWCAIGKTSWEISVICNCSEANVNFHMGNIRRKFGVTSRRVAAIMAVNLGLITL
# [12] = target: T3, Transcriptional regulator MvfR (Pseudomonas aeruginosa PA14) (UniProt A0A072ZLE6); experiment: Agonist activity at Pseudomonas aeruginosa PqsR expressed in Escherichia coli DH5alpha at 0.1 to 10 uM incubated for 1.5 hrs by luminescence reporter gene assay
# T3 sequence (whole entry): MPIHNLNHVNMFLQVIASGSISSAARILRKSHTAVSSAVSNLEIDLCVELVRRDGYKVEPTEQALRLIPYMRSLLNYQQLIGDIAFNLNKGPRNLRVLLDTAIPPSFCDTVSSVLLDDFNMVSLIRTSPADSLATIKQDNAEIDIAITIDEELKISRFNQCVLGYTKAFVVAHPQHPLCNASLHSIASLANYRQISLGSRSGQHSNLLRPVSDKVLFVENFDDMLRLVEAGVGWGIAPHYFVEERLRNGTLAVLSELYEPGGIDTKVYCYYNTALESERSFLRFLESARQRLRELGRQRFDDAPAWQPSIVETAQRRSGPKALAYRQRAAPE
# [13] = target: T3, Transcriptional regulator MvfR (Pseudomonas aeruginosa PA14); experiment: Antagonist activity at Pseudomonas aeruginosa PqsR expressed in Escherichia coli DH5alpha at 0.1 to 10 uM incubated for 1.5 hrs by luminescence reporter gene assay
# [14] = target: T1, HTH-type quorum-sensing regulator RhlR (Pseudomonas aeruginosa (strain ATCC 15692 / PAO1 / 1C / PRS 101 / LMG12228)); experiment: Modulation of RhlR in Pseudomonas aeruginosa assessed as reduction in biofilm formation at 10 uM incubated for 48 hrs under dynamic condition by measuring biofilm volume by 4',6-diamidino-2-phenylindole staining based confocal laser scanning microscopy
# Procedure, shortened: (§3)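 Drip-flow reactor with glass slides, fed continuously at 0.3 mL/min with AB medium containing 5% P. aeruginosa (OD595 1.0) plus compound, 37 °C for 48 h. Unattached cells removed with PBS. Volume and thickness obtained with Comstat2.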
# [15] = target: T1, HTH-type quorum-sensing regulator RhlR (Pseudomonas aeruginosa (strain ATCC 15692 / PAO1 / 1C / PRS 101 / LMG12228)); experiment: Modulation of RhlR in Pseudomonas aeruginosa assessed as reduction in biofilm formation at 10 uM incubated for 48 hrs under dynamic condition by measuring biofilm thickness by 4',6-diamidino-2-phenylindole staining based confocal laser scanning microscopy; procedure, shortened: as §3
# Pseudomonas aeruginosa [16] = experiment: Downregulation of rhlA expression in biofilm of Pseudomonas aeruginosa at 10 uM after 24 hrs by RT-qPCR analysis relative to control; format: functional
# Procedure, shortened: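 P. aeruginosa (OD595 1.0) diluted 1:20 in AB medium with compound in borosilicate bottles, 37 °C for 24 h. Total RNA extracted from biofilm cells and run by SYBR RT-qPCR with QS-gene primers. Cycling: 95 °C 10 s, then 40 cycles of 95 °C 10 s and 60 °C 10 s.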
# [17] = target: T2, Transcriptional activator protein LasR (Pseudomonas aeruginosa (strain ATCC 15692 / PAO1 / 1C / PRS 101 / LMG12228)); experiment: Antagonist activity at Pseudomonas aeruginosa LasR expressed in Escherichia coli DH5alpha at 0.1 to 10 uM incubated for 1.5 hrs by luminescence reporter gene assay
# [18] = target: T1, HTH-type quorum-sensing regulator RhlR (Pseudomonas aeruginosa (strain ATCC 15692 / PAO1 / 1C / PRS 101 / LMG12228)); experiment: Modulation of RhlR in Pseudomonas aeruginosa assessed as inhibition of biofilm formation at 10 uM incubated for 24 hrs under static condition by crystal violet staining based assay relative to control; parameters: scale not given: the % may be the effect or the level left; procedure, shortened: as §1
# [19] = target: T1, HTH-type quorum-sensing regulator RhlR (Pseudomonas aeruginosa (strain ATCC 15692 / PAO1 / 1C / PRS 101 / LMG12228)); experiment: Modulation of RhlR in Pseudomonas aeruginosa assessed as inhibition of biofilm formation at 100 uM incubated for 24 hrs under static condition by crystal violet staining based assay relative to control; parameters: scale not given: the % may be the effect or the level left; procedure, shortened: as §1
# Pseudomonas aeruginosa [20] = experiment: Effect on extracellular polymeric substance in biofilm of Pseudomonas aeruginosa assessed as reduction in carbohydrate level at 10 uM relative to control; format: functional; parameters: scale not given: the % may be the effect or the level left
# Procedure, shortened: (§4)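 Biofilm scraped from drip-flow reactor slides and resuspended in 0.01 M KCl. Sonicated 4 cycles of 5 s on/5 s off, supernatant filtered through 0.22 µm. Protein by Lowry/Folin, read at OD750. Carbohydrate by sulfuric acid 30 min then 5% phenol at 90 °C for 5 min, read at OD490. Each divided by OD595.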
# Pseudomonas aeruginosa [21] = experiment: Effect on extracellular polymeric substance in biofilm of Pseudomonas aeruginosa assessed as reduction in protein level at 10 uM relative to control; format: functional; parameters: scale not given: the % may be the effect or the level left; procedure, shortened: as §4
# Pseudomonas aeruginosa [22] = experiment: Effect on pycocyanin production in Pseudomonas aeruginosa harboring RhlR mutant at 10 uM after 24 hrs by […]; format: functional, organism-based
# Procedure, shortened: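 P. aeruginosa overnight culture (OD595 = 1.0) was diluted 1:100 in AB medium with compounds or controls at 0–10 µM and grown at 37 °C for 24 h. Pyocyanin was extracted from the supernatant with 50% TFA at 37 °C for 1 h, then filtered. It was quantified by C18 HPLC (99:1 water/TFA, 0.5 mL/min, 25 °C) as peak height at the 20 min retention time.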
# Pseudomonas aeruginosa [23] = experiment: Downregulation of rhlA expression in Pseudomonas aeruginosa harboring RhlR mutant up to 10 uM after 24 hrs by RT-qPCR method; format: functional, organism-based
# Procedure, shortened: (§5)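 P. aeruginosa overnight culture (OD595 = 1.0) was diluted 1:20 in AB medium (pH 7.5) with compounds or controls at 0–10 µM. It was grown statically in borosilicate bottles at 37 °C for 24 h, and biofilm cells were collected. Total RNA was extracted with TRI reagent. SYBR-based RT-qPCR used QS gene primers: 95 °C 10 s, then 40 cycles of 95 °C 10 s and 60 °C 10 s.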
# Pseudomonas aeruginosa [24] = experiment: Downregulation of phzC1 expression in Pseudomonas aeruginosa harboring RhlR mutant up to 10 uM after 24 hrs by RT-qPCR method; format: functional, organism-based; procedure, shortened: as §5
# Pseudomonas aeruginosa [25] = experiment: Effect on lasR expression in Pseudomonas aeruginosa harboring RhlR mutant up to 10 uM after 24 hrs by RT-qPCR method; format: functional, organism-based; procedure, shortened: as §5
# Pseudomonas aeruginosa [26] = experiment: Effect on lasB expression in Pseudomonas aeruginosa harboring RhlR mutant up to 10 uM after 24 hrs by RT-qPCR method; format: functional, organism-based; procedure, shortened: as §5
# Pseudomonas aeruginosa [27] = experiment: Effect on pqsR expression in Pseudomonas aeruginosa harboring RhlR mutant up to 10 uM after 24 hrs by RT-qPCR method; format: functional, organism-based; procedure, shortened: as §5
# Pseudomonas aeruginosa [28] = experiment: Antibacterial activity against Pseudomonas aeruginosa infected in Tenebrio molitor larvae assessed as larvae survival at 10 uM incubated for 20 days and measured every 5 days; format: functional
# Procedure, shortened: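 P. aeruginosa overnight culture (OD595 = 1.0) was centrifuged, and the supernatant passed through a 0.22 µm filter. 10 µL was injected into T. molitor larvae by syringe needle, with compounds or controls at 0–10 µM. Larvae were kept in Petri dishes at 25 °C for 20 days, and mortality was scored every 5 days.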
Compound,Activity [1],Activity [2],Activity (Pseudomonas aeruginosa [3]),Activity (Pseudomonas aeruginosa [4]),Activity [5],Activity [6],Activity [7],Activity [8],Activity [9],Activity [10],Activity [11],Activity [12],Activity [13],Activity (Pseudomonas aeruginosa [16]),Activity [17],further results
CCCC(=O)NC1CCCC1,45%,58%,98%,95%,69%,37%,84%,74%,4%,54%,inactive,inactive,inactive,65 - 79%,,Activity [14]: 14.4 um3/um2; Activity [15]: 20.2 µm
CCCC(O)CC(=O)CCc1ccc(O)c(OC)c1 (configuration not stated),,,,,,,,,3 to 4%,54 to 69%,inactive,inactive,inactive,65 - 79%,inactive,Activity [18]: 14 to 32%; Activity [19]: 29 to 53%
CCCC(=O)C#Cc1ccc(F)c(F)c1,,,99%,103%,,,,,,,inactive,inactive,inactive,65 - 79%,,Activity (Pseudomonas aeruginosa [20]): 39%; Activity (Pseudomonas aeruginosa [21]): 72%; Activity (Pseudomonas aeruginosa [22]): inactive; Activity (Pseudomonas aeruginosa [23]): Active; Activity (Pseudomonas aeruginosa [24]): Active; Activity (Pseudomonas aeruginosa [25]): inactive; Activity (Pseudomonas aeruginosa [26]): inactive; Activity (Pseudomonas aeruginosa [27]): inactive; survival at 10 µM (Pseudomonas aeruginosa [28]): 80%
CCCCC[C@H](O)CC(=O)CCc1ccc(O)c(OC)c1 [GINGEROL],,,101%,96%,,,,,,,inactive,inactive,inactive,38%,Active,
CCCC(O)CC(=O)/C=C/c1ccc(O)c(O)c1 (configuration not stated),50%,56%,104%,99%,72%,5%,84%,60%,3%,43%,,,,,,
CCCC(O)CC(=O)/C=C/c1cccc(OC)c1 (configuration not stated),83%,91%,95%,96%,73%,4%,88%,89%,2%,94%,,,,,,
